Assay outcomes: PubChem BioAssay, several laboratories
The list is not random: actives were taken first. Their share in the collection is about 3%.
aDG glyco up: increases alpha dystroglycan glycosylation | Pro5-aDG cells, alpha-DG glycosylation AlphaScreen (IIH6); 0% Pro5, 100% B10-LARGE cell signal | activation, % at 10 µM | 360,000 compounds, 0.22% hits;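 active means activation of at least 8% versus controls, or a plate z-score of at least 8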;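 further: Pro5 are CHO cells carrying HIG-tagged alpha-DG that lacks glycosylation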
GC-A act: GC-A (human) enzyme activation. HEK293 GC-A cells, cGMP TR-FRET, EC30 ANP; 0% at EC30 ANP, 100% saturating ANP. activation, % at 10 µM. 370,000 compounds, 0.14% hits; in the data active means activation above about 40%
JMJD2C inh: inhibitors of human GASC-1 (JMJD2C) demethylase. inhibition, % at 2.35 µM. GST-JMJD2C(1-420) H3K9me3 demethylation, DELFIA europium. 330,000 compounds, 0.069% hits. Q9H3R0. AID 2099;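 active means more than half of a compound's replicate wells show inhibition beyond 50%, single wells judged on their own value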;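 further: signal counts dimethyl H3K9 product captured on neutravidin plate; 0% = median of DMSO wells and 100% = 0.3 times that DMSO median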
Hep lipid drop: hepatic lipid droplet formation modulation; AML12 mouse hepatocytes, oleate lipid droplets, BODIPY imaging; inhibition, % at 6.5 µM; 240,000 compounds, 0.4% hits; AID 1656;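 active means lipid droplet intensity inhibited by at least 50%, with more than 500 cells counted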
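Material – mouse AML12 hepatocyte cell line, fixed after treatment · Compound dosing – one dose, 6.5 µM compound · Times – compound with oleate, overnight · Measured by – Image-based BODIPY and DAPI two-channel analysis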
GRIN3A LBD mod: modulates the human NR3A ligand-binding domain; NR3A LBD differential scanning fluorimetry, Tm shift; 0% = protein alone, 100% = glycine-bound protein; Tm shift relative to glycine control, % at 25 µM; 340,000 compounds, 2.5% hits; AID 1259313;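 active means melting temperature shift of at least 10% of the positive control shift, at one fixed dose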
NPR2 activator: GC-B (human) receptor activation | AID 1920062 | 370,000 compounds, 0.11% hits | P20594 | activation, % at 10 µM | HEK293-GC-B cells, CNP EC30, cGMP TR-FRET; 0% at EC30 CNP, 100% saturating CNP;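 active means activation at 10 µM reaching about 35% in either raw or pattern-adjusted values, limit read from the data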
Target sequence (P20594 whole entry, looked up): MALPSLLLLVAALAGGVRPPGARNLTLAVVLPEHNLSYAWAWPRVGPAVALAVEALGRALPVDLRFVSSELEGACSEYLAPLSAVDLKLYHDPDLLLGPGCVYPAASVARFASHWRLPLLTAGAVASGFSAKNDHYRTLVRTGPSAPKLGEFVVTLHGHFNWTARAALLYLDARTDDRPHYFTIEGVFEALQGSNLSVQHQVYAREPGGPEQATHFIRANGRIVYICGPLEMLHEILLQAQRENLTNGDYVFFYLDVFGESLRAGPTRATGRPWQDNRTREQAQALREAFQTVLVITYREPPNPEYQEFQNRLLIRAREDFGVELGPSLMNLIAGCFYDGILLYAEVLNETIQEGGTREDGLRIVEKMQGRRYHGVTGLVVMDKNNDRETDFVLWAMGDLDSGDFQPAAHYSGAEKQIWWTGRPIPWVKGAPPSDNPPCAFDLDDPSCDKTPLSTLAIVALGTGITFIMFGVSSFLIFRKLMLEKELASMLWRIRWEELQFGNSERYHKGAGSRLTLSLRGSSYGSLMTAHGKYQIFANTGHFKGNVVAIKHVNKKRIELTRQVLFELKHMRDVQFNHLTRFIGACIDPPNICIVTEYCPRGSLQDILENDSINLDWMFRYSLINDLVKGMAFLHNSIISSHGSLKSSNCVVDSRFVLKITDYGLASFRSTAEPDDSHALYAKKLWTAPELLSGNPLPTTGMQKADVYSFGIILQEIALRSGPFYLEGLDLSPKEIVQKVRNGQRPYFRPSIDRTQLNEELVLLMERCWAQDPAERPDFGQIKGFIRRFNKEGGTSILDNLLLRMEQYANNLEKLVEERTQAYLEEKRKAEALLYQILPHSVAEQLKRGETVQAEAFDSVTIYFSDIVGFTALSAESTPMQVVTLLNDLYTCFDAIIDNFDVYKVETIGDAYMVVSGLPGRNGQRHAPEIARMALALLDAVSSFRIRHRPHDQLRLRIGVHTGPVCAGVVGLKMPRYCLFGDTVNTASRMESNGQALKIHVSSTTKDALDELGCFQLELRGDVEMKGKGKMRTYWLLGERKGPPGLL
Active calls of the source: *; i = inactive; . = no result given.

SMILES | aDG glyco up | GC-A act | JMJD2C inh | Hep lipid drop | GRIN3A LBD mod | NPR2 activator
Cn1c(SCC(=O)NC2CCCCC2)nnc1C(F)(F)F | 0 | 0 | . | . | . | -4
Cc1ccc(NC(=O)/C=C/c2cccs2)c([N+](=O)[O-])c1 | 0 | -1 | 56* | . | 1 | -9
Cc1ccc(-n2cc(CNCCc3cscn3)c(-c3ccc(F)cc3)n2)cc1 | 4 | -2 | 22 | -5 | -6 | -5
CC(=O)c1sc(-c2ccc(Cl)cc2)nc1C | 0 | . | 3 | 16 | -1 | .
COC(=O)[C@]12C[C@H](CC(=O)NCc3cccs3)C(=O)N(Cc3ccc4c(c3)OCO4)C1=C[C@H](C(C)C)O[C@@H]2C1CC1 | . | -9 | . | . | . | -14
CN(Cc1ccccc1)C(=O)OCc1cn(Cc2ccccc2F)nn1 | . | 5 | . | . | . | 7
CCCc1nc2c(=O)n(C)c(=O)nc-2n(C)n1 | 0 | 2 | . | -15 | -1 | 12
CC(CSC(=O)c1ccccc1)C(=O)N1c2ccccc2CC1C(=O)O (stereo not drawn) | 1 | -5 | . | . | . | -6
COc1ccc(Nc2nnc(-c3ccc4c(c3)OCO4)o2)cc1 | . | 4 | . | . | . | 4
COc1ccc(C(=O)Nc2cccc([N+](=O)[O-])c2)cc1Br | 0 | 5 | -5 | . | 22* | -7
O=C(CSc1n[nH]c(-c2cccnc2)n1)Nc1ccc([N+](=O)[O-])cc1 | 0 | -2 | 1 | 14 | 10* | -13
O=C(Nc1cccnc1)Nc1ccc(F)c(Cl)c1 | 0 | -4 | 1 | -16 | 25* | -3
CCOc1ccc(CCNC(=O)c2cc3ccsc3n2C)cc1OC | . | -2 | . | . | . | 6
Nc1nonc1-n1nnc(C(=O)N/N=C/c2cccnc2)c1CSc1ccc(Cl)cc1 | 0 | -1 | i | 13 | 12* | -4
CC1(c2ccc(Cl)cc2)NC(=O)N(CC(=O)Nc2ccc(N3CCCCC3)cc2)C1=O (stereo not drawn) | 0 | -2 | -2 | . | -1 | -2
CCCC1CCC2(CC1)CCC2OC(=S)Nc1cccc(I)c1 (stereo not drawn) | . | 0 | . | . | . | 6
Cc1cccc(CCNC(=O)CC2C(=O)NCCN2Cc2ccccc2C)n1 (stereo not drawn) | 0 | 0 | -5 | -8 | 1 | 3
CC1(C(=O)Nc2cccc3cccnc23)CCN1C(=O)Cc1ccc(Cl)cc1Cl (stereo not drawn) | 0 | -3 | . | . | . | -5
C=CCN(Cc1ccc2c(c1)OCO2)C(C#CC1CC1)C(C)C (stereo not drawn) | . | -2 | . | . | . | -3
Cc1cc(C)c(NC(=O)C2c3ccccc3Oc3ccccc32)c(C)c1 | 0 | -3 | -11 | -6 | -1 | 7
COc1cc(OC)c(C(=O)O/N=C(\N)c2ccc(C)cc2)cc1OC | 0 | 6 | -2 | 0 | 1 | -6
Cc1ccc(SCC(=O)Nc2ccc(-c3nc4ccccc4[nH]3)cc2)cc1 | 0 | -8 | 1 | 1 | 35* | -12
C=CCOc1ccc(/C=C/C(=O)OCC(=O)N2CCN(S(=O)(=O)c3ccc(C)cc3C)CC2)cc1 | 0 | 1 | . | . | 19* | 8
N#Cc1c(N)nc2c3c(sc(=N)c2c1N)NC(=O)CC3c1ccccc1 (stereo not drawn) | 0 | -37 | -2 | -6 | -3 | -18
COC(=O)c1cc(S(=O)(=O)Nc2nn(C)c3ccccc23)oc1C | 0 | -2 | 0 | -8 | 11* | 4
COc1cc2c(cc1OC)C1(CCCC1)C(N)=C2C#N | 0 | -30 | 0 | 9 | 11* | -25
O=C(NCC1CCCO1)c1ccc2c(=O)n(Cc3ccc(Cl)cc3)c(=S)[nH]c2c1 (stereo not drawn) | 0 | 2 | 2 | 18 | 22* | 8
COc1cccc(NC(=O)C2CCCN2C(=O)Nc2cccc3c2OCO3)c1 (stereo not drawn) | . | -5 | . | . | . | -5
CC(C)Oc1ccc(C(=O)NC2(C(F)(F)F)NC(=O)N(CCCc3ccccc3)C2=O)cc1 (stereo not drawn) | 1 | -1 | -12 | 14 | 14* | 2
